Measured values reported in ChEMBL document CHEMBL4002582, “Bioactive Terpenoids from Salvia plebeia: Structures, NO Inhibitory Activities, and Interactions with iNOS” (J Nat Prod, 2016).

What was measured:
[1] = system: BV-2; assay: Antiinflammatory activity in mouse BV2 cells assessed as inhibition of LPS-induced nitric oxide production incubated for 24 hrs by Griess assay; type: functional, cell-based; details: BV-2, 24 h
Outline: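 NO output from murine microglial BV-2 cells was stimulated with lipopolysaccharide. IC50 values were derived from the inhibition of LPS-induced NO generation, and results come from three experiments. 2-Methyl-2-thiopseudourea sulfate (SMT) was the positive control.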

[2] = system: BV-2; assay: Cytotoxicity against mouse BV2 cells assessed as effect on cell survival by MTT assay; type: cell-based

IC50 [1] [µM]	Structure (SMILES)	Activity [2]
92.9	CC1=CC[C@@H]2[C@@H]3C[C@H]1[C@@]2(C)[C@@H](O)C[C@@H]3C(C)C	Non-Toxic
38.9	CC(=O)[C@H]1CC[C@@H]2[C@@H]1[C@H](C(C)C)CC[C@@]2(C)O	Non-Toxic
> 30	CO[C@H]1O[C@H]2CC[C@@]13c1c(cc(C(C)C)c(O)c1O)CC[C@H]3C2(C)C	Non-Toxic
14.8	CC(C)C1=C[C@@]23CC[C@H]4C(C)(C)C[C@H](O)C[C@]4(CO2)C3=C(O)C1=O	Non-Toxic
> 30	CC(=O)O[C@H]1CC(C)(C)[C@@H]2C[C@@H]3OC[C@@]2(C1)c1c3cc(C(C)C)c(O)c1O	Non-Toxic
10.6	CC(C)c1cc2c(c(O)c1O)C[C@@]1(O)CCCC(C)(C)[C@@H]1CC2	Non-Toxic
47.6	CC(=O)OC[C@@]1(O)CC[C@@H]2[C@H]([C@H]3[C@H]1CC[C@]3(C)O)C2(C)C	Non-Toxic
2.9	CSC(=N)N	
5.7	CC(=O)O[C@H]1CC(C)(C)[C@@H]2CC[C@@]34C=C(C(C)C)C(=O)C(O)=C3[C@@]2(CO4)C1	Non-Toxic
63.5	CC(C)C1=CC[C@@]2(C)[C@H](O)CC[C@](C)(O)[C@@H]2C1 [OPLODIOL]	Non-Toxic

Structure (SMILES)	IC50 [1] [µM]	Activity [2]
CC(=O)O[C@H]1CC(C)(C)C2=C(O)C(=O)c3cc(C(C)C)c(O)c(O)c3[C@@]2(C)C1	26.5	Non-Toxic
